# SKKanGAS inh: SKKanGAS growth inhibition; S. pyogenes SKKanGAS, kanamycin growth, BacTiter-Glo, 6 h; inhibition, % at 7.5 µM; actives 1.3% (n = 300,000);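 active = mean replicate score, as percent of positive control median, at least 50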;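 also: strain carries kanamycin resistance gene driven by streptokinase promoter and grows in 40 µg/ml kanamycin; loss of luminescence reflects streptokinase promoter inhibition or plain growth inhibition; 0% = median of DMSO wells and 100% = positive control at its reference dose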
# T cruzi inh: T. cruzi replication inhibition. T. cruzi beta-gal in NIH3T3, luminescence, 90 h. inhibition, % (concentration not given with the values). actives 1.4% (n = 300,000);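 active = mean inhibition across valid replicates above about 55%, limit read from the data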;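 also: signal also drops with host cell toxicity which is not excluded here; 0% = plate median of DMSO wells and 100% = zero luminescence signal; higher percent means less beta-gal luminescence so fewer parasites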
#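 Material: NIH/3T3 host cells with β-galactosidase reporter T. cruzi; Input: 5,000 host fibroblasts per well; Medium: DMEM, 2% fetal bovine serum; Compound: 50 nL DMSO compound solution per well; Schedule: 3 h host attachment, then at least 90 h co-culture; Detection: luminescent β-galactosidase signal after 60 min lysis.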
# Beta cell apopt: blocks beta cell apoptosis. INS-1E cytokine-induced death, ATP luminescence, 48 h; percent of positive-control rescue, neutral wells zero. protection from apoptosis, % (test concentration not listed). actives 0.8% (n = 300,000);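 active = Every replicate reaches about 75%, or at least half do and their mean reaches it too, limit read from the data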;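 also: 0% = cytokine-treated negative control wells and 100% = positive control rescue; higher means more ATP so stronger rescue from cytokine killing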
# L major viab: reduces viability of Leishmania major promastigotes; resazurin fluorescence viability; inhibition, % at 10 µM; actives 9% (n = 200,000); in the data active = inhibition above about 50%;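 also: promastigotes grown with compound for 44 hours at 28 °C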
# CSC inhib: blocks cancer stem cells. inhibition, % at 7.5 µM. cancer stem cell-like cells viability, luminescence. actives 1.1% (n = 300,000); in the data active = inhibition above about 75%; tested in HMLE shEcad cells
# Mdm2-MdmX inh: disrupts the human Mdm2-MdmX interaction. actives 3% (n = 330,000). inhibition, % at 8 µM. SaOS-2 split-luciferase Mdm2/MdmX complementation, luminescence. O15151+Q00987;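 active = inhibition of at least 50% at 8 µM in the primary screen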
# * hit, by the source's call; ? = inconclusive; nt = no result given. The list is not random: actives were taken first. Their share in the collection is about 9.4%.
SMILES,SKKanGAS inh,T cruzi inh,Beta cell apopt,L major viab,CSC inhib,Mdm2-MdmX inh
CCN1CCCC1CNCc1cccc(OC)c1OCc1ccc(F)cc1 (stereo unspecified),-1,6,nt,63*,nt,-14
c1ccc(CCNc2ncnc3scc(C4COc5ccccc5O4)c23)cc1 (stereo unspecified),35,4,-1,85*,26,29
Oc1ccc(N2CCN(C(c3cccnc3)c3nnnn3Cc3ccccc3)CC2)cc1 (stereo unspecified),1,?,4,65*,0,44
FC(F)(F)c1ccc(C2[C@H]3CN(CC4CCCCC4)[C@H](c4ccccc4)C34CC2(c2cccnc2)C4)cc1 (stereo partly specified),17,50,10,nt,17,6
CC(/C=N/NC(=O)c1cc(-c2ccc(C)s2)[nH]n1)=C\c1ccccc1,-2,-45,20,1,87*,49
Cc1ccc(-c2csc(NC(=O)CSc3nc4ccccc4c(=O)n3CCCN(C)C)n2)cc1,23,29,6,100*,15,49
COc1ccc(C)cc1NC(=O)CN1CCN(S(=O)(=O)c2ccc(C(C)C)cc2)CC1,25,62*,nt,5,0,0
CC(C)(C)c1ccc(C(=O)CC(=O)c2cc(Cl)ccc2O)cc1,91*,23,28,99*,3,37
O=[N+]([O-])c1nn(-c2ccc3c(c2)OCCO3)n(O)c1=NCc1ccc(F)cc1Cl,10,25,-5,85*,-1,-61
CC(C)(C)NS(=O)(=O)c1ccc(NC(=O)C2CCCCC2)cc1,-5,-10,-7,1,-10,27
Cc1[nH]c2ccc(-c3nnc(SCC(=O)NCc4ccco4)n3Cc3ccccc3)cc2c1C,16,31,4,97*,2,19
CCn1cc(C(=O)NCC(C)C)c(=O)c2cc(F)c(N3CCN(C)CC3)cc21,-1,15,-1,nt,10,14
C#CCOCCOCCOCCNc1nc(N2CCOCC2)nc(N2CCN(C(=O)CCCCCCCCCCNC(=O)[C@H]([C@@H](C)CC)n3cc(CCCCN=C(N)N)nn3)CC2)n1,nt,nt,-6,nt,22,20
CN(CCN1CCOCC1)Cc1nc(-c2ccccc2)no1,7,8,7,90*,5,10
Nc1nc(-c2ccccc2)c(-c2ccc([N+](=O)[O-])cc2)s1,-1,-8,93*,5,38,43
O=C(CNC(=O)c1ccc(Br)o1)NC1CCCCC1,26,-17,nt,nt,-13,25
Cc1ccc(CNC(=O)C2CC3Cn4c(nc5cc(Cl)c(Cl)cc54)C3N2C)o1 (stereo unspecified),9,2,-3,nt,0,-24
COCCNC(=O)c1ccc(-n2c(SCc3ccncc3)nc3ccccc3c2=O)cc1,6,10,-1,-1,-10,-35
Cc1ccc(S(=O)(=O)n2c3ccc(F)cc3c3nc(C)sc32)cc1,24,6,-2,3,39,16
COc1ccc(OC)c(C2=C/C(=C/c3ccccn3)C(=O)O2)c1,25,14,6,-5,-8,25
CCOc1ccc(S(=O)(=O)N2CCN=C2c2ccccc2)cc1,19,-7,5,nt,117*,46
Cc1ccc(N=Cc2c(O)[nH]c3ccccc23)c([N+](=O)[O-])c1,7,7,nt,-2,10,-67
Cn1c(=O)c2c(SCC(=O)NCCc3ccccc3)nc(C3CC3)nc2n(C)c1=O,8,-1,0,nt,-22,5
CN(C)C(CNC(=O)/C=C/c1cccc(Cl)c1)c1ccccc1 (stereo unspecified),-9,10,-3,75*,6,8
CN1CCN(C(=S)c2ccc(N(C)C)cc2)CC1,5,nt,-2,94*,5,-3
CC(=O)c1ccc(NC(=O)CN(c2c(C)cccc2C)S(C)(=O)=O)cc1,-2,-5,-6,nt,-11,-45
O=C(Cn1c2[n+](c3ccc(C(F)(F)F)cc31)CCCCC2)c1ccc2c(c1)OCCO2,nt,68*,-3,15,-2,15
CCC(CC)NC(=O)Nc1ccc(C)cc1,-1,-7,1,nt,-11,13
CCn1c2c(c(=N)c3c1CCC3)CCCC2,0,-3,13,nt,-10,38
COc1cc2oc3ccc(C#Cc4ccc(N)cc4)cc3c(=O)c2cc1OC,78*,13,nt,nt,4,nt

# Source: PubChem (several laboratories)
